{
  "source": "ChEMBL document CHEMBL1821556",
  "about": "“Structure-activity relationships of antitubercular nitroimidazoles. 3. Exploration of the linker and lipophilic tail of ((s)-2-nitro-6,7-dihydro-5H-imidazo[2,1-b][1,3]oxazin-6-yl)-(4-trifluoromethoxybenzyl)amine (6-amino PA-824)” (J Med Chem, 2011)",
  "key": {"[1]": {"substrate": "O=[N+]([O-])c1cn2c(n1)OC[C@@H](NCc1ccc(OC(F)(F)F)cc1N1CCOCC1)C2", "experiment": "(§1) Ratio of Kcat to Km for Mycobacterium tuberculosis deazaflavin-dependent nitroreductase", "in_short": "(§2)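 Each compound was tested as a substrate of Mtb deazaflavin-dependent nitroreductase (Ddn). kcat/KM was derived from the kinetics of reduced F420 reoxidation. Assays were repeated in two independent laboratories until concordant, and values are averages of multiple measurements.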"}, "[2]": {"substrate": "COc1cc(CN[C@@H]2COc3nc([N+](=O)[O-])cn3C2)ccc1OC(F)(F)F", "experiment": "as §1", "in_short": "as §2"}, "[3]": {"substrate": "CN1CCN(c2cc(OC(F)(F)F)ccc2CN[C@@H]2COc3nc([N+](=O)[O-])cn3C2)CC1", "experiment": "as §1", "in_short": "as §2"}, "[4]": {"substrate": "O=[N+]([O-])c1cn2c(n1)OC[C@@H](NCc1ccc(OC(F)(F)F)cc1)C2", "experiment": "as §1", "in_short": "as §2"}, "[5]": {"substrate": "O=[N+]([O-])c1cn2c(n1)OC[C@@H](NCc1ccc(OC(F)(F)F)cc1F)C2", "experiment": "as §1", "in_short": "as §2"}, "[6]": {"substrate": "O=[N+]([O-])c1cn2c(n1)OC[C@@H](NCc1ccc(OC(F)(F)F)cc1OCC1CC1)C2", "experiment": "as §1", "in_short": "as §2"}, "[7]": {"substrate": "O=[N+]([O-])c1cn2c(n1)OC[C@@H](NCc1ccc(OC(F)(F)F)cc1Br)C2", "experiment": "as §1", "in_short": "as §2"}, "[8]": {"substrate": "CCNC(=O)N(Cc1ccc(OC(F)(F)F)cc1)[C@@H]1COc2nc([N+](=O)[O-])cn2C1", "experiment": "as §1", "in_short": "as §2"}, "[9]": {"substrate": "O=[N+]([O-])c1cn2c(n1)OC[C@@H](OCc1ccc(OC(F)(F)F)cc1)C2", "experiment": "as §1", "in_short": "as §2"}, "[10]": {"substrate": "COC(=O)c1cc(CN[C@@H]2COc3nc([N+](=O)[O-])cn3C2)ccc1OC(F)(F)F", "experiment": "as §1", "in_short": "as §2"}, "[11]": {"substrate": "CC(N[C@@H]1COc2nc([N+](=O)[O-])cn2C1)c1ccc(OC(F)(F)F)cc1", "experiment": "as §1", "in_short": "as §2"}, "[12]": {"substrate": "COc1cc(OC(F)(F)F)ccc1CN[C@@H]1COc2nc([N+](=O)[O-])cn2C1", "experiment": "as §1", "in_short": "as §2"}, "[13]": {"substrate": "O=CN(Cc1ccc(OC(F)(F)F)cc1)[C@@H]1COc2nc([N+](=O)[O-])cn2C1", "experiment": "as §1", "in_short": "as §2"}, "[14]": {"substrate": "COc1cc(CO[C@@H]2COc3nc([N+](=O)[O-])cn3C2)ccc1OC(F)(F)F", "experiment": "as §1", "in_short": "as §2"}, "[15]": {"substrate": "CN(Cc1ccc(OC(F)(F)F)cc1)[C@@H]1COc2nc([N+](=O)[O-])cn2C1", "experiment": "as §1", "in_short": "as §2"}, "[16]": {"substrate": "CC(=O)N(Cc1ccc(OC(F)(F)F)cc1)[C@@H]1COc2nc([N+](=O)[O-])cn2C1", "experiment": "as §1", "in_short": "as §2"}, "[17]": {"substrate": "O=[N+]([O-])c1cn2c(n1)OC[C@@H](NCc1ccc(OC(F)(F)F)cc1OCc1ccccc1)C2", "experiment": "as §1", "in_short": "as §2"}, "[18]": {"substrate": "O=[N+]([O-])c1cn2c(n1)OC[C@@H](NCc1ccc(OC(F)(F)F)cc1OC1CC1)C2", "experiment": "as §1", "in_short": "as §2"}, "[19]": {"substrate": "CN1CCN(c2cc(CN[C@@H]3COc4nc([N+](=O)[O-])cn4C3)ccc2OC(F)(F)F)CC1", "experiment": "as §1", "in_short": "as §2"}, "[20]": {"substrate": "O=[N+]([O-])c1cn2c(n1)OC[C@@H](NCc1ccc(OC(F)(F)F)c(O)c1)C2", "experiment": "as §1", "in_short": "as §2"}, "[21]": {"substrate": "O=[N+]([O-])c1cn2c(n1)OC[C@@H](NC(c1ccc(OC(F)(F)F)cc1)c1ncc[nH]1)C2", "experiment": "as §1", "in_short": "as §2"}, "[22]": {"substrate": "O=[N+]([O-])c1cn2c(n1)OC[C@@H](NCc1ccc(OC(F)(F)F)c(Cl)c1)C2", "experiment": "as §1", "in_short": "as §2"}, "[23]": {"substrate": "O=[N+]([O-])c1cn2c(n1)OC[C@@H](NCc1ccc(OC(F)(F)F)c(N3CCOCC3)c1)C2", "experiment": "as §1", "in_short": "as §2"}, "[24]": {"substrate": "O=C(c1cccc(Cl)c1)N(Cc1ccc(OC(F)(F)F)cc1)[C@@H]1COc2nc([N+](=O)[O-])cn2C1", "experiment": "as §1", "in_short": "as §2"}, "[25]": {"substrate": "O=[N+]([O-])c1cn2c(n1)OC[C@@H](NCc1ccc(OC(F)(F)F)cc1Oc1ccccc1)C2", "experiment": "as §1", "in_short": "as §2"}, "[26]": {"substrate": "O=[N+]([O-])c1cn2c(n1)OC[C@@H](NC(CO)c1ccc(OC(F)(F)F)cc1)C2", "experiment": "as §1", "in_short": "as §2"}, "[27]": {"substrate": "O=[N+]([O-])c1cn2c(n1)OC[C@@H](NCc1ccc(OC(F)(F)F)c(F)c1)C2", "experiment": "as §1", "in_short": "as §2"}, "[28]": {"substrate": "O=C(c1ccccc1)N(Cc1ccc(OC(F)(F)F)cc1)[C@@H]1COc2nc([N+](=O)[O-])cn2C1", "experiment": "as §1", "in_short": "as §2"}, "[29]": {"substrate": "O=C(c1ccccc1Cl)N(Cc1ccc(OC(F)(F)F)cc1)[C@@H]1COc2nc([N+](=O)[O-])cn2C1", "experiment": "as §1", "in_short": "as §2"}, "[30]": {"substrate": "CCCCC(N[C@@H]1COc2nc([N+](=O)[O-])cn2C1)c1ccc(OC(F)(F)F)cc1", "experiment": "as §1", "in_short": "as §2"}, "[31]": {"substrate": "O=[N+]([O-])c1cn2c(n1)OC[C@@H](NC(CCO)c1ccc(OC(F)(F)F)cc1)C2", "experiment": "as §1", "in_short": "as §2"}, "[32]": {"substrate": "NC(=O)C(N[C@@H]1COc2nc([N+](=O)[O-])cn2C1)c1ccc(OC(F)(F)F)cc1", "experiment": "as §1", "in_short": "as §2"}, "[33]": {"substrate": "CCCC(N[C@@H]1COc2nc([N+](=O)[O-])cn2C1)c1ccc(OC(F)(F)F)cc1", "experiment": "as §1", "in_short": "as §2"}, "[34]": {"substrate": "O=[N+]([O-])c1cn2c(n1)OC[C@@H](NCc1ccc(OC(F)(F)F)cc1O)C2", "experiment": "as §1", "in_short": "as §2"}, "[35]": {"substrate": "O=[N+]([O-])c1cn2c(n1)OC[C@@H](OCc1ccc(OC(F)(F)F)c(O)c1)C2", "experiment": "as §1", "in_short": "as §2"}, "[36]": {"substrate": "O=[N+]([O-])c1cn2c(n1)OC[C@@H](OCc1ccc(OC(F)(F)F)c(F)c1)C2", "experiment": "as §1", "in_short": "as §2"}, "[37]": {"substrate": "CCC(N[C@@H]1COc2nc([N+](=O)[O-])cn2C1)c1ccc(OC(F)(F)F)cc1", "experiment": "as §1", "in_short": "as §2"}, "[38]": {"substrate": "CC(C)N(Cc1ccc(OC(F)(F)F)cc1)[C@@H]1COc2nc([N+](=O)[O-])cn2C1", "experiment": "as §1", "in_short": "as §2"}, "[39]": {"substrate": "O=[N+]([O-])c1cn2c(n1)OC[C@@H](NCc1ccc(OC(F)(F)F)c(Oc3ccccc3)c1)C2", "experiment": "as §1", "in_short": "as §2"}, "[40]": {"substrate": "O=[N+]([O-])c1cn2c(n1)OC[C@@H](NCc1ccc(OC(F)(F)F)cc1Cl)C2", "experiment": "as §1", "in_short": "as §2"}, "[41]": {"substrate": "O=[N+]([O-])c1cn2c(n1)OC[C@@H](NC(c1ccc(OC(F)(F)F)cc1)c1ncco1)C2", "experiment": "as §1", "in_short": "as §2"}, "[42]": {"substrate": "O=[N+]([O-])c1cn2c(n1)OC[C@@H](NCc1ccc(OC(F)(F)F)cc1N1CCCCC1)C2", "experiment": "as §1", "in_short": "as §2"}, "[43]": {"substrate": "O=C(c1ccc(Cl)cc1)N(Cc1ccc(OC(F)(F)F)cc1)[C@@H]1COc2nc([N+](=O)[O-])cn2C1", "experiment": "as §1", "in_short": "as §2"}, "[44]": {"substrate": "CCCN(Cc1ccc(OC(F)(F)F)cc1)[C@@H]1COc2nc([N+](=O)[O-])cn2C1", "experiment": "as §1", "in_short": "as §2"}},
  "data": [
    {"protein": "Deazaflavin-dependent nitroreductase (Mycobacterium tuberculosis), P9WP15 (protein) MPKSPPRFLNSPLSDFFIKWMSRINTWMYRRNDGEGLGGTFQKIPVALLTTTGRKTGQPRVNPLYFLRDGGRVIVAASKGGAEKNPMWYLNLKANPKVQVQIKKEVLDLTARDATDEERAEYWPQLVTMYPSYQDYQSWTDRTIPIVVCEP", "values": [
      {"measurement": "kcat/Km", "setting": "[1]", "result": 0.19},
      {"measurement": "kcat/Km", "setting": "[2]", "result": 0.19},
      {"measurement": "kcat/Km", "setting": "[3]", "result": 0.17},
      {"measurement": "kcat/Km", "setting": "[4]", "result": 0.17},
      {"measurement": "kcat/Km", "setting": "[5]", "result": 0.2},
      {"measurement": "kcat/Km", "setting": "[6]", "result": 0.37},
      {"measurement": "kcat/Km", "setting": "[7]", "result": 0.25},
      {"measurement": "kcat/Km", "setting": "[8]", "result": 0},
      {"measurement": "kcat/Km", "setting": "[9]", "result": 0.15},
      {"measurement": "kcat/Km", "setting": "[10]", "result": 0.17},
      {"measurement": "kcat/Km", "setting": "[11]", "result": 0.09},
      {"measurement": "kcat/Km", "setting": "[12]", "result": 0.15},
      {"measurement": "kcat/Km", "setting": "[13]", "result": 0.07},
      {"measurement": "kcat/Km", "setting": "[14]", "result": 0.24},
      {"measurement": "kcat/Km", "setting": "[15]", "result": 0.25},
      {"measurement": "kcat/Km", "setting": "[16]", "result": 0.02},
      {"measurement": "kcat/Km", "setting": "[17]", "result": 0.31},
      {"measurement": "kcat/Km", "setting": "[18]", "result": 0.31},
      {"measurement": "kcat/Km", "setting": "[19]", "result": 0.16},
      {"measurement": "kcat/Km", "setting": "[20]", "result": 0.13},
      {"measurement": "kcat/Km", "setting": "[21]", "result": 0.17},
      {"measurement": "kcat/Km", "setting": "[22]", "result": 0.31},
      {"measurement": "kcat/Km", "setting": "[23]", "result": 0.1},
      {"measurement": "kcat/Km", "setting": "[24]", "result": 0.25},
      {"measurement": "kcat/Km", "setting": "[25]", "result": 0.42},
      {"measurement": "kcat/Km", "setting": "[26]", "result": 0.15},
      {"measurement": "kcat/Km", "setting": "[27]", "result": 0.21},
      {"measurement": "kcat/Km", "setting": "[28]", "result": 0.16},
      {"measurement": "kcat/Km", "setting": "[29]", "result": 0.13},
      {"measurement": "kcat/Km", "setting": "[30]", "result": 0.4},
      {"measurement": "kcat/Km", "setting": "[31]", "result": 0.21},
      {"measurement": "kcat/Km", "setting": "[32]", "result": 0.12},
      {"measurement": "kcat/Km", "setting": "[33]", "result": 0.31},
      {"measurement": "kcat/Km", "setting": "[34]", "result": 0.18},
      {"measurement": "kcat/Km", "setting": "[35]", "result": 0.14},
      {"measurement": "kcat/Km", "setting": "[36]", "result": 0.33},
      {"measurement": "kcat/Km", "setting": "[37]", "result": 0.14},
      {"measurement": "kcat/Km", "setting": "[38]", "result": 0.04},
      {"measurement": "kcat/Km", "setting": "[39]", "result": 0.13},
      {"measurement": "kcat/Km", "setting": "[40]", "result": 0.27},
      {"measurement": "kcat/Km", "setting": "[41]", "result": 0.2},
      {"measurement": "kcat/Km", "setting": "[42]", "result": 0.42},
      {"measurement": "kcat/Km", "setting": "[43]", "result": 0.37},
      {"measurement": "kcat/Km", "setting": "[44]", "result": 0.32}
    ]}
  ]
}
